pEC50, pIC50: −log10 of the molar value. Values after ≈ are worked out from the molar mass of the structure shown. Active and inactive are the calls of the source. The calls are words filed in the database; no cut-off is given here.
Assays:
Liver microsomes [1] = experiment: Metabolic stability in rat liver microsomes assessed as compound remaining at 1 uM after 6 hrs by HPLC analysis in absence of NADPH-regenerating system; assay type: ADME, Microsome
In short: (§1)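 Compound at 1 μM incubated at 37 °C with pooled rat liver microsomes (0.2 mg protein/mL) in 10 mM phosphate buffer, pH 7.4. Reaction started with NADPH-regenerating system A (NADP+, glucose 6-phosphate, MgCl2) plus B (glucose 6-phosphate dehydrogenase); no-cofactor runs used water instead. Remaining compound measured after 6 h by RP-18 HPLC in acetonitrile/water 25:75, 1 mL/min.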

Plasmodium falciparum [2] = experiment: Inhibition of Plasmodium falciparum cytochrome bc1 complex using decylubiquinol as substrate at <= 10 uM by UV-visible spectrophotometric analysis
Plasmodium falciparum [3] = experiment: Antiplasmodial activity against Plasmodium falciparum 3D7 transfected with yeast GFP-tagged DHODH assessed as parasite growth inhibition; assay type: functional, organism-based
Plasmodium falciparum [4] = experiment: Antiplasmodial activity against Plasmodium falciparum 3D7 assessed as parasite growth inhibition; assay type: functional, organism-based
Plasmodium berghei [5] = experiment: Antiplasmodial activity against liver stage of Plasmodium berghei infected in human HuH7 cells assessed as parasite growth inhibition incubated for 1 hr prior to parasite infection measured after 48 hrs; assay type: functional, organism-based; settings: Huh-7, Liver
In short: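 Huh-7 cells (12 × 10^3/well) seeded the day before, given compound (10 mM MeOH stock diluted in medium) 1 h before adding 10 000 P. berghei PbGFP-Luccon sporozoites/well from mosquito salivary glands, then spun 1700g 5 min. Medium with compound renewed at 24 h. Luminescence read 48 h post-infection; IC50 by nonlinear regression of normalized dose–response.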

[6] = Metabolic stability in rat liver microsomes assessed as compound remaining at 1 uM after 6 hrs by HPLC analysis in presence of NADPH-regenerating system; assay type: ADME, Microsome; settings: read-out: Stability; in short: as §1
HEK-293T = experiment: Cytotoxicity against HEK293T cells; assay type: cell-based; settings: Homo sapiens
In short: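 HEK293T seeded the day before in RPMI 1640 with 10% FBS, penicillin/streptomycin and 2 mM L-glutamine. Serial dilutions from DMSO were added for 48 h at 37 °C, 5% CO2. Then MTT for 3 h, formazan taken up in DMSO, absorbance read at 570 nm. EC50 by nonlinear regression of the concentration–response curve.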

[7] = Selectivity index, ratio of EC50 for HEK293T cells to IC50 for blood stage of chloroquine-resistant Plasmodium falciparum W2 infected in human RBC; assay type: functional, HEK-293T
In short: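 Ratio of two values. EC50: HEK293T cells seeded the previous day in RPMI 1640/10% FBS, given serial DMSO-diluted compound for 48 h at 37 °C, 5% CO2, then MTT for 3 h; formazan read at 570 nm and EC50 fitted by nonlinear regression. IC50: 48 h W2 blood-stage growth in human RBCs, scored by YOYO-1 flow cytometry.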

Plasmodium falciparum [8] = experiment: Antiplasmodial activity against blood stage of chloroquine-resistant Plasmodium falciparum W2 infected in human RBC assessed as parasite growth inhibition after 48 hrs by flow cytometric analysis; assay type: functional, organism-based; settings: W2, 48 h
[9] = Chemical stability in aqueous buffer at pH 7.4 at 37 degC measured for 10 days; assay type: physicochemical; settings: pH 7.4, 240 h
In short: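 Stability tested by holding compound in aqueous buffer at pH 7.4 (and pH 0.3) at 37 °C for 10 days.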

Huh-7 = experiment: Cytotoxicity against human HuH7 cells assessed as cell viability up to 5 uM by AlamarBlue assay; assay type: cell-based
In short: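 Huh-7 hepatoma cells in RPMI 1640 with 10% FCS, nonessential amino acids, glutamine and 10 mM HEPES pH 7, kept at 37 °C, 5% CO2. Treated as in the liver-stage infection assay. Viability read by AlamarBlue per manufacturer's protocol.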

[10] = Inhibition of hemozoin-like crystal formation after 5 days; assay type: functional; settings: 120 h
In short: (§2)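 Hemozoin-like crystal stock sonicated 3 min and diluted in broth to 2 μM final (heme equivalents). Compounds from 25 mM DMSO stocks were 0.22-μm filtered and dosed at 0–1000 μM final. Incubated 37 °C, 5% CO2, 5 days, then scored for presence or absence of crystal growth. Run in triplicate.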

Liver microsomes [11] = experiment: Drug metabolism in rat liver microsomes assessed as quinoline metabolite formation through N-dealkylation of compound after 6 hrs by mass spectrophotometric analysis; assay type: ADME, Microsome
Plasmodium berghei [12] = experiment: Potency index, ratio of primaquine IC50 to compound IC50 for liver stage of Plasmodium berghei infected in human HuH7 cells; assay type: functional, Huh-7
[13] = Inhibition of hemozoin-like crystal formation at 1 to 1000 uM after 5 days; assay type: functional; in short: as §2

Row | Compound | Stability (Liver microsomes [1]) | pIC50 (Plasmodium berghei [5]) | remaining at 6 h, 1 µM [6] [%] | pEC50 (HEK-293T) | Selectivity Index [7] | pIC50 (Plasmodium falciparum [8]) | Activity (Huh-7) | further results
1 | CCN(CC)CCCCn1cc/c(=N\c2ccc(-c3ccccc3)cc2)c2ccc(Cl)cc21 | Stable | 5.58 | 62.7 | < 4.00 | >1479 | 7.17 | – | inhibition (Plasmodium falciparum [2]): inactive; pIC50 (Plasmodium falciparum [3]): 7.17; pIC50 (Plasmodium falciparum [4]): 7.19
2 | CCN(CC)CCCn1cc/c(=N\c2ccc(-c3ccccc3)cc2)c2ccc(Cl)cc21 | – | – | – | < 4.00 | >662 | 6.82 | – | –
3 | CCN(CC)CCCn1cc/c(=N\c2ccc(-c3ccccc3)cc2)c2ccc(C(F)(F)F)cc21 | – | – | – | < 4.00 | >694 | 6.84 | – | –
4 | Clc1ccc2c(c1)/c(=N/c1ccc(-c3ccccc3)cc1)ccn2CCCN1CCCCC1 | Stable | – | 75 | 4.66 | 219 | 7.00 | Non-toxic | Stability [9]: Stable; MIC [10]: 1000 µM (≈ 456 µg/mL); Drug metabolism (Liver microsomes [11]): Active
5 | CCN(CC)CCn1cc/c(=N\c2ccc(-c3ccccc3)cc2)c2ccc(Cl)cc21 | Stable | – | 68 | 4.43 | 74 | 6.30 | – | –
6 | Cc1ccc(/N=c2\ccn(CCCN3CCCCC3)c3cc(Cl)ccc23)cc1 | – | – | – | < 4.00 | >302 | 6.48 | – | –
7 | Fc1ccc(-c2ccc3/c(=N/c4ccccc4)ccn(CCCN4CCCCC4)c3c2)cc1 | – | 5.86 | – | < 4.00 | >463 | 6.67 | – | –
8 | c1ccc(-c2ccc(/N=c3\ccn(CCCN4CCCCC4)c4cc(Nc5ccccn5)ccc34)cc2)cc1 | – | 6.36 | – | 5.13 | 21 | 6.45 | – | Ratio IC50 (Plasmodium berghei [12]): > 10
9 | Clc1ccc2/c(=N/c3ccc(-c4ccccc4)cc3)ccn(CCCN3CCCCC3)c2c1 | – | – | – | 4.38 | 290 | 6.84 | – | pIC50 (Plasmodium falciparum [3]): 7.28; pIC50 (Plasmodium falciparum [4]): 7.13
10 | Fc1ccc(-c2ccc3/c(=N/c4ccc(-c5ccccc5)cc4)ccn(CCCN4CCCCC4)c3c2)cc1 | – | 5.68 | – | 5.12 | 138 | 7.26 | Non-toxic | MIC [10]: 500 µM (≈ 258 µg/mL)
11 | c1ccc(-c2ccc(/N=c3\ccn(CCCN4CCCCC4)c4cc(-c5cnc6ccccc6c5)ccc34)cc2)cc1 | – | 6.15 | – | 5.11 | 143 | 7.27 | – | Ratio IC50 (Plasmodium berghei [12]): > 10
12 | CCN(CC)CCCCn1cc/c(=N\c2ccc(-c3ccccc3)cc2)c2ccc(C(F)(F)F)cc21 | Stable | – | 81.5 | < 4.00 | >1988 | 7.30 | – | –
13 | GENTAMICIN | – | – | – | – | – | – | – | inhibition [13]: inactive
14 | FC(F)(F)c1ccc2/c(=N/c3ccc(-c4ccccc4)cc3)ccn(CCN3CCCC3)c2c1 | Stable | – | 79 | < 4.00 | >442 | 6.65 | Non-toxic | inhibition [13]: inactive
15 | FC(F)(F)c1ccc2c(c1)/c(=N/c1ccc(-c3ccccc3)cc1)ccn2CCCN1CCCCC1 | – | – | – | 4.63 | 38 | 6.20 | Non-toxic | MIC [10]: 1000 µM (≈ 490 µg/mL)
16 | CCN(CC)CCn1cc/c(=N\c2ccc(-c3ccccc3)cc2)c2ccc(C(F)(F)F)cc21 | Stable | 5.34 | 80.4 | 4.41 | 73 | 6.28 | Non-toxic | inhibition [13]: inactive
17 | Clc1ccc2/c(=N/c3ccc(Br)cc3)ccn(CCCN3CCCCC3)c2c1 | – | 5.52 | – | < 4.00 | >1351 | 7.13 | – | –
18 | Fc1ccc(/N=c2\ccn(CCCN3CCCCC3)c3cc(Cl)ccc23)cc1 | – | 5.32 | – | < 4.00 | >271 | 6.43 | Non-toxic | inhibition [13]: inactive
19 | CCN(CC)CCCC(C)Nc1ccnc2cc(Cl)ccc12 (stereo not given) [CHLOROQUINE] | – | – | – | – | – | – | – | MIC [10]: 125 µM (≈ 40 µg/mL)
20 | Clc1ccc(/N=c2\ccn(CCCN3CCCCC3)c3cc(Cl)ccc23)cc1 | – | 5.57 | – | < 4.00 | >386 | 6.59 | Non-toxic | inhibition [13]: inactive
21 | Clc1ccc2/c(=N/c3ccc(Oc4ccccc4)cc3)ccn(CCCN3CCCCC3)c2c1 | Stable | – | 73 | 4.51 | 191 | 6.80 | Non-toxic | MIC [10]: 500 µM (≈ 236 µg/mL)
22 | Clc1ccc2/c(=N/c3ccccc3)ccn(CCCN3CCCCC3)c2c1 | – | – | – | < 4.00 | >366 | 6.56 | Non-toxic | inhibition [13]: inactive
23 | FC(F)(F)c1ccc2/c(=N/c3ccc(-c4ccccc4)cc3)ccn(CCCN3CCCCC3)c2c1 | Stable | – | 65 | 4.25 | 158 | 6.44 | – | pIC50 (Plasmodium falciparum [3]): 6.71; pIC50 (Plasmodium falciparum [4]): 6.87
24 | Clc1ccc2/c(=N/c3ccc(-c4ccccc4)cc3)ccn(CCN3CCCC3)c2c1 | – | 5.46 | – | < 4.00 | >900 | 6.95 | – | pIC50 (Plasmodium falciparum [3]): 6.73; pIC50 (Plasmodium falciparum [4]): 6.75
